One compound from ChEMBL document CHEMBL3526140, “Prediction of human intestinal absorption of the prodrug temocapril by in situ single-pass perfusion using rat intestine with modified hydrolase activity” (Drug Metab Dispos, 2011) can be followed below.

The structures appear in SMILES notation.

What is called logD is the decadic logarithm of the distribution of all forms, ionised or not, between an organic phase and buffer at a given pH. Read a low logD as a more hydrophilic compound.

The test system of data set [1] is Jejunum. As to the kind of experiment: Drug uptake in Wistar rat jejunum lumen assessed as rate of drug appearance at 100 uM by in-situ single-pass perfusion method. The note with it: in vivo. The data set is classed as ADME, tissue-based. In a few lines:
(§1)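 Rats fasted 18–24 h, anesthetized with intraperitoneal pentobarbital. Isolated cannulated jejunal segment kept at 37°C in Krebs–Henseleit buffer with 3% BSA and 10 mM glucose. Vascular perfusion with Krebs–Henseleit (pH 7.4) at 2.5 ml/min. Lumen perfused at 0.2 ml/min with phosphate buffer (pH 5.4, 6.4 or 7.4) containing 100 µM drug plus FD-4. Luminal and vascular samples assayed by HPLC (UV 258 nm). Parameters normalized to 10 cm intestine. Mean ± S.D., n = 3–6.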

Data set [2] can be described thus: Partition coefficient, log P between n-octanol and phosphate buffer at pH 7.4. The data set is classed as physicochemical.
Data set [3] concerns Jejunum. As to the kind of experiment: Apparent absorption clearance in Wistar rat jejunum at 100 uM at pH 6.4 by in-situ single-pass perfusion method. The data set is classed as ADME, tissue-based. Conditions: in vivo. In a few lines: as §1
Data set [4] deals with Jejunum. As to the kind of experiment: Drug uptake in Wistar rat jejunum blood vessel assessed as rate of drug appearance at 100 uM by in-situ single-pass perfusion method. Conditions: in vivo. The format is ADME, tissue-based. In outline: as §1
Data set [5] concerns Jejunum. As to the kind of experiment: Intracellular drug level in Wistar rat jejunum at 100 uM at pH 6.4 by in-situ single-pass perfusion method. The data set is classed as ADME, tissue-based. Conditions: in vivo. In outline:
as §1

The test system of data set [6] is Jejunum. The experiment in a line: Drug uptake in Wistar rat jejunum blood vessel assessed as rate of drug appearance at 100 uM at pH 6.4 by in-situ single-pass perfusion method. Conditions: in vivo, pH 6.4, 100 µM. The data set is classed as ADME, tissue-based. In a few lines:
as §1

For the compound `O=C(O)CN1C[C@@H](c2cccs2)SC[C@H](N[C@@H](CCc2ccccc2)C(=O)O)C1=O` [TEMOCAPRILAT], the Drug uptake is reported as 2.25 nmol/min in the data set on Jejunum [1], 1.22 nmol/min with Jejunum [4], 2.99 nmol/g in the data set with Jejunum [5] and 0.193 nmol/min with Jejunum [6]. This compound displayed a logD in data set [2] of 2.5. For the same compound, the “CL(app)” value with Jejunum [3] was found to be 1.87 µL/min.
